# Laboratory results as given in ChEMBL document CHEMBL2375244 (J Med Chem, 2013).
# What was measured:
# [1] = target: Mitogen-activated protein kinase 15 (Homo sapiens) (UniProt Q8TD08); assay: Inhibition of human ERK7 at 0.1 uM incubated for 15 mins prior to substrate addition measured after 90 mins by P33-radiolabeled assay relative to control
# MDA-MB-231 = assay: Cytotoxicity against human MDA-MB-231 cells after 72 hrs by resazurin/resorufin-based fluorescence assay; format: functional, cell-based; conditions: MDA-MB-231, 72 h
# [2] = target: CDK4/Cyclin D3 (Homo sapiens) (UniProt P11802+P30281); assay: Inhibition of human CDK4/Cyclin D3 at 0.1 uM incubated for 15 mins prior to substrate addition measured after 90 mins by P33-radiolabeled assay relative to control; format: protein-complex assay
# [3] = target: T1, Cyclin-dependent kinase 5/CDK5 activator 1 (Homo sapiens) (UniProt Q00535+Q15078); assay: Inhibition of human CDK5/P35 at 0.1 uM incubated for 15 mins prior to substrate addition measured after 90 mins by P33-radiolabeled assay relative to control; format: protein-complex assay
# [4] = target: CDK2/Cyclin A1 (Homo sapiens) (UniProt P24941+P78396); assay: Inhibition of human CDK2/Cyclin A1 at 0.1 uM incubated for 15 mins prior to substrate addition measured after 90 mins by P33-radiolabeled assay relative to control; format: protein-complex assay
# CDK6/cyclin D1 = CDK6/cyclin D1 (Homo sapiens, UniProt Q00534); assay: Inhibition of CDK6/Cyclin D1 (unknown origin)-mediated phosphorylation of peptide substrate incubated for 15 mins prior to substrate addition measured after 90 mins by P33-radiolabeled assay; format: protein-complex assay
# [5] = target: CDK9/Cyclin K (Homo sapiens) (UniProt P50750+O75909); assay: Inhibition of human CDK9/Cyclin K at 0.1 uM incubated for 15 mins prior to substrate addition measured after 90 mins by P33-radiolabeled assay relative to control; format: protein-complex assay
# Method in brief: (§1)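 Kinome profiling (339-kinase panel) by a contract lab using a P33-radiolabel assay. Each kinase was tested at a single compound concentration of 0.1 μM, in duplicate, with ATP at 10 μM.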
# [6] = target: Cyclin-dependent kinase 7/ cyclin H (Homo sapiens, UniProt P50613); assay: Inhibition of CDK7/Cyclin H (unknown origin)-mediated phosphorylation of peptide substrate incubated for 15 mins prior to substrate addition measured after 90 mins by P33-radiolabeled assay; format: protein-complex assay
# [7] = Cytotoxicity against mouse TM4 cells after 72 hrs by MTT assay; format: functional, cell-based; conditions: TM4, 72 h
# Method in brief: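 Cells kept in RPMI or DMEM with 10% FBS at 37 °C, 5% CO₂ and allowed to attach overnight; 72 h with increasing inhibitor concentrations; then 1 mg/mL MTT for 3 h, DMSO solubilisation, OD read at 540 nm. Testis lines had culture conditions adapted to them. Dose-response in triplicate, 9 concentrations between 0.02 and 100 μM, averaged.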
# SK-BR-3 = assay: Cytotoxicity against human SK-BR-3 cells after 72 hrs by resazurin/resorufin-based fluorescence assay; format: functional, cell-based; conditions: SK-BR-3, 72 h
# Method in brief: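 CellTiter-Blue viability: 1200 cells per well seeded, incubated overnight at 37 °C, 5% CO₂; drugs serially diluted 2:3 in medium, four replicate wells per concentration plus four diluent-only control wells; 72 h exposure; resazurin reduction to resorufin read by fluorescence (579 nm ex/584 nm em). IC50 is the average of three data sets, each using nine concentrations between 0.004 μM and 12.5 μM.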
# [8] = target: T2, Glycogen synthase kinase-3 beta (Homo sapiens, UniProt P49841); assay: Inhibition of GSK3beta (unknown origin)-mediated phosphorylation of peptide substrate incubated for 15 mins prior to substrate addition measured after 90 mins by P33-radiolabeled assay
# Target sequence in this assay (P49841 whole entry): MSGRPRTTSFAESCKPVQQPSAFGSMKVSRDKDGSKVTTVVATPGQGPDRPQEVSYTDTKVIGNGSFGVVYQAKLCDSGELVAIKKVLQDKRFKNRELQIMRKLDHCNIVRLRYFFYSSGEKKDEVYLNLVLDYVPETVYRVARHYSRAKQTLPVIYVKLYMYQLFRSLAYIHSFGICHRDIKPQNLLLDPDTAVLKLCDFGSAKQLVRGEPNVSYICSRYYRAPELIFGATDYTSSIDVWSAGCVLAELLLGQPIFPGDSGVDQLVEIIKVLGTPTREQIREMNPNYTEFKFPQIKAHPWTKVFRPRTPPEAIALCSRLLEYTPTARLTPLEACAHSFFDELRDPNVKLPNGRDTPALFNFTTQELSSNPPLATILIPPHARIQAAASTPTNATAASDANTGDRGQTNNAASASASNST
# CDK2/Cyclin A2 = CDK2/Cyclin A2 (Homo sapiens, UniProt P24941); assay: Inhibition of human CDK2/Cyclin A2 using PKTPKKAKKL as substrate by P33-radiolabeled assay; format: protein-complex assay
# Method in brief: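 Radiometric (P33) kinase assay run by a contract lab on CDK–cyclin complexes. Inhibitor tested in duplicate at 0.05 nM to 1000 nM with ATP at 10 μM. […] For the in-house assays, IC50 was obtained by Hill-equation fitting.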
# [9] = target: CDK9/cyclin T1 (Homo sapiens) (UniProt O60563+P50750); assay: Inhibition of human CDK9/CyclinT1 at 0.1 uM incubated for 15 mins prior to substrate addition measured after 90 mins by P33-radiolabeled assay relative to control; format: protein-complex assay; method in brief: as §1
# [10] = target: Serine/threonine-protein kinase TAO1 (Homo sapiens) (UniProt Q7L7X3); assay: Inhibition of human TAO1 at 0.1 uM incubated for 15 mins prior to substrate addition measured after 90 mins by P33-radiolabeled assay relative to control
# [11] = target: Glycogen synthase kinase-3 alpha (Homo sapiens) (UniProt P49840); assay: Inhibition of human GSK3alpha at 0.1 uM incubated for 15 mins prior to substrate addition measured after 90 mins by P33-radiolabeled assay relative to control
# [12] = target: T1, Cyclin-dependent kinase 5/CDK5 activator 1 (Homo sapiens); assay: Inhibition of human CDK5/P25 at 0.1 uM incubated for 15 mins prior to substrate addition measured after 90 mins by P33-radiolabeled assay relative to control; format: protein-complex assay
# [13] = target: T2, Glycogen synthase kinase-3 beta; assay: Inhibition of human GSK3beta at 0.1 uM incubated for 15 mins prior to substrate addition measured after 90 mins by P33-radiolabeled assay relative to control
# Target sequence in this assay (P49841 whole entry, looked up): as the sequence (P49841 whole entry) above
# CDK1/Cyclin A = CDK1/Cyclin A (Homo sapiens, UniProt P06493); assay: Inhibition of CDK1/Cyclin A (unknown origin)-mediated phosphorylation of peptide substrate incubated for 15 mins prior to substrate addition measured after 90 mins by P33-radiolabeled assay; format: protein-complex assay
# SK-UT-1 = assay: Cytotoxicity against human SK-UT-1 cells after 72 hrs by resazurin/resorufin-based fluorescence assay; format: functional, cell-based; conditions: SK-UT-1, 72 h
# SK-ES1 = assay: Cytotoxicity against human SK-ES-1 cells after 72 hrs by resazurin/resorufin-based fluorescence assay; format: functional, cell-based; conditions: SK-ES1, 72 h
# [14] = Cytotoxicity against human MDA-MB-436 cells after 72 hrs by resazurin/resorufin-based fluorescence assay; format: functional, cell-based; conditions: MDA-MB-436, 72 h
# [15] = target: CDK1/Cyclin E (Homo sapiens) (UniProt P06493+P24864); assay: Inhibition of human CDK1/Cyclin E at 0.1 uM incubated for 15 mins prior to substrate addition measured after 90 mins by P33-radiolabeled assay relative to control; format: protein-complex assay
# NCI-H929 = assay: Induction of apoptosis in human NCI-H929 cells assessed as increase in cleaved caspase-3 level at […] after 24 hrs by FACS flow cytometric analysis relative to control; format: functional
# HOS-TE85 = assay: Cytotoxicity against human MNNG-HOS cells after 72 hrs by resazurin/resorufin-based fluorescence assay; format: functional, cell-based; conditions: HOS-TE85, 72 h
# [16] = target: Cyclin-dependent kinase 2/cyclin E1 (Homo sapiens) (UniProt P24864+P24941); assay: Inhibition of human CDK2/Cyclin E at 0.1 uM incubated for 15 mins prior to substrate addition measured after 90 mins by P33-radiolabeled assay relative to control; format: protein-complex assay
# [17] = target: CDK2/Cyclin A2 (Homo sapiens) (UniProt P24941+P20248); assay: Inhibition of human CDK2/Cyclin A at 0.1 uM incubated for 15 mins prior to substrate addition measured after 90 mins by P33-radiolabeled assay relative to control; format: protein-complex assay
# CDK3/Cyclin E = CDK3/Cyclin E (Homo sapiens, UniProt Q00526); assay: Inhibition of CDK3/Cyclin E (unknown origin)-mediated phosphorylation of peptide substrate incubated for 15 mins prior to substrate addition measured after 90 mins by P33-radiolabeled assay; format: protein-complex assay
# Sequence of CDK3/Cyclin E (P24864 whole entry): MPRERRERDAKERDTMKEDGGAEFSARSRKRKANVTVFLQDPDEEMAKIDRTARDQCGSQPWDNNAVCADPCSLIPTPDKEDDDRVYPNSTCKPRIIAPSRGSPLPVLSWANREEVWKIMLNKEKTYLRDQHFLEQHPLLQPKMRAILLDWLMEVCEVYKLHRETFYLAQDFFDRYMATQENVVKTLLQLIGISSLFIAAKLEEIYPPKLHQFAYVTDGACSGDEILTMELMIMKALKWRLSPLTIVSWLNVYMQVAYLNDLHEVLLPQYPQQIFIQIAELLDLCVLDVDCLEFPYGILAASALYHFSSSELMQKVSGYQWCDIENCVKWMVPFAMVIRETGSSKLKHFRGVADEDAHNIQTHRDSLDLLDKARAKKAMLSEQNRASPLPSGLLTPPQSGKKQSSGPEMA
# Sequence of CDK3/Cyclin E (Q00526 whole entry): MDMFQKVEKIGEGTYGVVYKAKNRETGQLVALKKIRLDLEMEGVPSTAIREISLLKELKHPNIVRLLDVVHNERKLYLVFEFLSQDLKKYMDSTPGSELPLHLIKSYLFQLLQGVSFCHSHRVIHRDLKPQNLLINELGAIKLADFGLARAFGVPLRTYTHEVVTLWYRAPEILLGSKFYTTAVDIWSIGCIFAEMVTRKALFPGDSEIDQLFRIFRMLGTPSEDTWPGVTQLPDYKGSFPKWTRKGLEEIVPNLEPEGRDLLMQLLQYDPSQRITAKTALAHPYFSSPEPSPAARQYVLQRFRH
# T1 sequence (Q00535 whole entry): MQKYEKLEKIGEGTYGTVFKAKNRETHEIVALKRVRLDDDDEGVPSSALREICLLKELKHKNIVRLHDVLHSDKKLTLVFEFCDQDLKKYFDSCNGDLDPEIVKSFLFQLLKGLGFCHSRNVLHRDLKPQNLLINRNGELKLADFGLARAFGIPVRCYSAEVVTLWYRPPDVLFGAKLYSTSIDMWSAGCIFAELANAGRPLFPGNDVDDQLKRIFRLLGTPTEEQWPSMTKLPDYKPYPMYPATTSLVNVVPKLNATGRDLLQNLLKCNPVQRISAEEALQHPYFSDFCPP
# T1 sequence (Q15078 99-307 partner limits assumed): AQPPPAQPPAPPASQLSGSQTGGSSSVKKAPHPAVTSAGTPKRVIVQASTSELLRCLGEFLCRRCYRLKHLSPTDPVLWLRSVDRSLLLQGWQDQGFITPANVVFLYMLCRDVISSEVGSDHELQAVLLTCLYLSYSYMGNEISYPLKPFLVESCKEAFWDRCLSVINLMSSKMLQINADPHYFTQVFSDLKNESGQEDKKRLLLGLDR
# Sequence of Cyclin-dependent kinase 7/ cyclin H (P51946 whole entry): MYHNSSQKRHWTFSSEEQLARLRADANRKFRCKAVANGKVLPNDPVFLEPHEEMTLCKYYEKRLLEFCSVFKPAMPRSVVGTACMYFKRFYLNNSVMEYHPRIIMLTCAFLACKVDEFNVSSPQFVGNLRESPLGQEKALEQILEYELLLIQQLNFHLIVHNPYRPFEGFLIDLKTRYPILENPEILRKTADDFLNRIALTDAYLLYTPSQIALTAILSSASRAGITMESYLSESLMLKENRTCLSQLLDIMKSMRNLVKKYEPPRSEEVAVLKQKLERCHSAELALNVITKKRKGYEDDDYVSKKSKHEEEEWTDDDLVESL
# Sequence of Cyclin-dependent kinase 7/ cyclin H (P50613 whole entry): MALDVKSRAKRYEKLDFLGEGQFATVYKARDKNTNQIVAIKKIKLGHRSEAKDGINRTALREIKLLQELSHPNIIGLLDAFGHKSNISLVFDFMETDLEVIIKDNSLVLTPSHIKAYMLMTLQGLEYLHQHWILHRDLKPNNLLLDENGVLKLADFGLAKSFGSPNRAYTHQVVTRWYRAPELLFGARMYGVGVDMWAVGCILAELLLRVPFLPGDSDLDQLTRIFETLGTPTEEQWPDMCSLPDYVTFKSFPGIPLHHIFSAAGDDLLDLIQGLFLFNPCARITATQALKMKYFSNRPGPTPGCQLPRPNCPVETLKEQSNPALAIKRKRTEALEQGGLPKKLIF
# Sequence of CDK6/cyclin D1 (P24385 whole entry): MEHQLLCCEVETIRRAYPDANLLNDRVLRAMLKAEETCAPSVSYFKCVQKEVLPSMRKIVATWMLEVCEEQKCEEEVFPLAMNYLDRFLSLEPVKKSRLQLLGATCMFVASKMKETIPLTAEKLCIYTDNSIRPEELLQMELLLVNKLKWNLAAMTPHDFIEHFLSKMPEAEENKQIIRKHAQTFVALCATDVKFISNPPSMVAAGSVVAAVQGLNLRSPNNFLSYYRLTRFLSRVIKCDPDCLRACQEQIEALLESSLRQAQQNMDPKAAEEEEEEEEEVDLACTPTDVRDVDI
# Sequence of CDK6/cyclin D1 (Q00534 whole entry): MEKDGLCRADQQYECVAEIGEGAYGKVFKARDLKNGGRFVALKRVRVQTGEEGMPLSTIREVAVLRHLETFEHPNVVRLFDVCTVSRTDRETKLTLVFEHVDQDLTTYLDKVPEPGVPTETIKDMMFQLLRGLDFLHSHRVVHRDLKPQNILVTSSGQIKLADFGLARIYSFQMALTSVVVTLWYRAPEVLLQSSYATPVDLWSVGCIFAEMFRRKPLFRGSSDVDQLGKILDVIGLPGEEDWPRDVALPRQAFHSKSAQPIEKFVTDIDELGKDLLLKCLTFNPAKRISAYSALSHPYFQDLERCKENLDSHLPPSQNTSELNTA
# Sequence of Mitogen-activated protein kinase 15 (Homo sapiens) (Q8TD08 whole entry): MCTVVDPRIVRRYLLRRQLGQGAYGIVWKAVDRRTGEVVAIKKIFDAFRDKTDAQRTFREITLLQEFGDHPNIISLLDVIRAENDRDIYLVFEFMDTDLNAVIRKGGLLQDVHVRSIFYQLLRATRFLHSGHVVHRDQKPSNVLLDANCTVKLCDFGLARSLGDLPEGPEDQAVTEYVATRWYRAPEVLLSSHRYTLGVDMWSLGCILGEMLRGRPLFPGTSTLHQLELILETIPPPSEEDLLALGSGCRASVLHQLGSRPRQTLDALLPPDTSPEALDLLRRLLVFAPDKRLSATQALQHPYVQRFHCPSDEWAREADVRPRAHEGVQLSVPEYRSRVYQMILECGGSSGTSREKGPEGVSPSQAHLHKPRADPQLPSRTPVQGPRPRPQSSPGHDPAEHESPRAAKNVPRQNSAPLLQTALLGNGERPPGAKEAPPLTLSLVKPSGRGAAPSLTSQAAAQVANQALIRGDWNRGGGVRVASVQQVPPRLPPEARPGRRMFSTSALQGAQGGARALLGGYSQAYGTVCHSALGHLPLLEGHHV
# Sequence of Serine/threonine-protein kinase TAO1 (Homo sapiens) (Q7L7X3 whole entry): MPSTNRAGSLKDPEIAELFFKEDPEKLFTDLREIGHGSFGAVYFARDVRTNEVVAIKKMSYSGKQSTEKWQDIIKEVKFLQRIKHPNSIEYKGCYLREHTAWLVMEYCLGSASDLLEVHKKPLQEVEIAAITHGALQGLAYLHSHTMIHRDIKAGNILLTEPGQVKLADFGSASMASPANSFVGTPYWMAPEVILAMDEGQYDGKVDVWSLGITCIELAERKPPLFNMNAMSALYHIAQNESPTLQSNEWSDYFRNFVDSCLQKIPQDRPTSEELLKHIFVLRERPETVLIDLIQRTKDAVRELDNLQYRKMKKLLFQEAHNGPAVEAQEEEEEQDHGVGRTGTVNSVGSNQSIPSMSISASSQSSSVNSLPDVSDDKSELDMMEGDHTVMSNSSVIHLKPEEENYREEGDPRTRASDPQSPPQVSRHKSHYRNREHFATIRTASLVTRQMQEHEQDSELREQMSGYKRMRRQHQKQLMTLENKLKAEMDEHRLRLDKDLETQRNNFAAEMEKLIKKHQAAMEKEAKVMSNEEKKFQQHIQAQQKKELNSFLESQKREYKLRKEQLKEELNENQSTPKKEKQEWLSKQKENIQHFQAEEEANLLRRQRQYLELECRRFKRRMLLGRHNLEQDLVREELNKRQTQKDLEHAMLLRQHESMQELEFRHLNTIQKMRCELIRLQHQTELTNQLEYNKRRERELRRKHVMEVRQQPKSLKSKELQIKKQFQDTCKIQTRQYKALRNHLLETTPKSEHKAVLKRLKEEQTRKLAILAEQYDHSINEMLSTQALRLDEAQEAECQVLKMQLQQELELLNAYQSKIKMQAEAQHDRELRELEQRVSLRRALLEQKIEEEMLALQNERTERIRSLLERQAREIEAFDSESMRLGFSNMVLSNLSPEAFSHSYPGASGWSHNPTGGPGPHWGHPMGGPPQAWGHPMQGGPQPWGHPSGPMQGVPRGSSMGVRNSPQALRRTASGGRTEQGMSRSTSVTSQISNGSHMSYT
# Sequence of CDK1/Cyclin E (Homo sapiens) (P06493 whole entry, looked up): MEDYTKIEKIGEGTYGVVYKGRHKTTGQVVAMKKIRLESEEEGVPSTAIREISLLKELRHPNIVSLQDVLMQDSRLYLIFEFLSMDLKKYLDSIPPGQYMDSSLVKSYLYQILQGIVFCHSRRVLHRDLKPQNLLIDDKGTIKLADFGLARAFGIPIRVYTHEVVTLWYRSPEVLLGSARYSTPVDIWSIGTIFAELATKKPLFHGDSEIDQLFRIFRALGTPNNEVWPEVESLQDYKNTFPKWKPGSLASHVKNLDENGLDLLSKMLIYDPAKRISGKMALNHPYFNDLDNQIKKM
# Sequence of CDK1/Cyclin E (Homo sapiens) (P24864 whole entry, looked up): as the sequence (P24864 whole entry) above
structure (smiles),measurement,setting,value
Nc1nc(Nc2ccc(S(N)(=O)=O)cc2)sc1C(=O)c1ccccc1[N+](=O)[O-],inhibition,[1],70%
same,IC50,MDA-MB-231,1500 nM
same,inhibition,[2],80%
same,inhibition,[3],90%
same,inhibition,[4],90%
same,IC50,CDK6/cyclin D1,6.6 nM
same,inhibition,[5],80%
same,IC50,[6],> 1000 nM
same,IC50,[7],16000 nM
same,IC50,SK-BR-3,490 nM
same,IC50,[8],107 nM
same,IC50,CDK2/Cyclin A2,1.5 nM
same,inhibition,[9],90%
same,inhibition,[10],60%
same,inhibition,[11],75%
same,inhibition,[12],90%
same,inhibition,[13],60%
same,IC50,CDK1/Cyclin A,7.6 nM
same,IC50,SK-UT-1,1400 nM
same,IC50,SK-ES1,560 nM
same,IC50,[14],2000 nM
same,inhibition,[15],80%
same,Activity,NCI-H929,26%
same,IC50,HOS-TE85,3000 nM
same,inhibition,[16],90%
same,inhibition,[17],90%
same,IC50,CDK3/Cyclin E,38 nM
